Laboratory results from PMC4689628 (Organic & biomolecular chemistry, 2016).

Columns and labels:
MLL1 SET domain [1] = molecular target: T1, MLL1 SET domain (Homo sapiens, UniProt Q03164); test: FL-NAH fluorescence polarization saturation binding, isolated SET domain; conditions: SET Only
In short: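 The isolated MLL1 SET domain was titrated in increasing concentrations against 50 nM fluorescein-azaadenosylhomocysteine probe. Buffer was 20 mM Tris pH 8.0, 0.01% Triton X-100, 5 mM DTT. Incubation was 30 min at ambient temperature. FP was read at ex 485/em 528 nm. Kd and ΔFPmax came from nonlinear least-squares single-site saturation fit of ΔFP. Mean ± SD, three independent experiments.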

[2] = molecular target: T2, trimeric MLL1 complex (MLL1, RbBP5 and WDR5) (Homo sapiens, UniProt Q03164); test: FL-NAH fluorescence polarization saturation binding, trimeric complex
tetrameric MLL1 complex [3] = molecular target: T3, tetrameric MLL1 complex (Homo sapiens, UniProt Q03164); test: FL-NAH fluorescence polarization saturation binding, tetrameric complex
T3 sequence (Q03164 3829-3945): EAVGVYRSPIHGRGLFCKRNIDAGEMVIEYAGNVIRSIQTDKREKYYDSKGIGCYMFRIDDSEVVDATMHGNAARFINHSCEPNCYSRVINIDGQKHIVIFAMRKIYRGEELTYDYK
T3 sequence (Q15291 whole entry, further chain): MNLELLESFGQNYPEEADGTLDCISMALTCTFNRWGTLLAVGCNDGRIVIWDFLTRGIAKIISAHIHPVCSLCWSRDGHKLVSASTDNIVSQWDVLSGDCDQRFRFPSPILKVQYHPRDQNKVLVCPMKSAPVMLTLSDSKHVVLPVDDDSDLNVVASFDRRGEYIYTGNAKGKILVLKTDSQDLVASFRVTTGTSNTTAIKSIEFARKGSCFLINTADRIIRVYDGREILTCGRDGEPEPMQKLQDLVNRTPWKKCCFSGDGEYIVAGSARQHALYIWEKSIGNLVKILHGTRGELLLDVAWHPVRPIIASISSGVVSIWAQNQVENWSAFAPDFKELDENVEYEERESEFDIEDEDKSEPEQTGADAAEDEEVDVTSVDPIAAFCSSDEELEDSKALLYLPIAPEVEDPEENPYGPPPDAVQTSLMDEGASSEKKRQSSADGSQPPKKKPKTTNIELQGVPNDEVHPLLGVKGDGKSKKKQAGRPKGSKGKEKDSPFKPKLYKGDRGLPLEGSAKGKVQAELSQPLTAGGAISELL
T3 sequence (Q9UBL3 whole entry, further chain): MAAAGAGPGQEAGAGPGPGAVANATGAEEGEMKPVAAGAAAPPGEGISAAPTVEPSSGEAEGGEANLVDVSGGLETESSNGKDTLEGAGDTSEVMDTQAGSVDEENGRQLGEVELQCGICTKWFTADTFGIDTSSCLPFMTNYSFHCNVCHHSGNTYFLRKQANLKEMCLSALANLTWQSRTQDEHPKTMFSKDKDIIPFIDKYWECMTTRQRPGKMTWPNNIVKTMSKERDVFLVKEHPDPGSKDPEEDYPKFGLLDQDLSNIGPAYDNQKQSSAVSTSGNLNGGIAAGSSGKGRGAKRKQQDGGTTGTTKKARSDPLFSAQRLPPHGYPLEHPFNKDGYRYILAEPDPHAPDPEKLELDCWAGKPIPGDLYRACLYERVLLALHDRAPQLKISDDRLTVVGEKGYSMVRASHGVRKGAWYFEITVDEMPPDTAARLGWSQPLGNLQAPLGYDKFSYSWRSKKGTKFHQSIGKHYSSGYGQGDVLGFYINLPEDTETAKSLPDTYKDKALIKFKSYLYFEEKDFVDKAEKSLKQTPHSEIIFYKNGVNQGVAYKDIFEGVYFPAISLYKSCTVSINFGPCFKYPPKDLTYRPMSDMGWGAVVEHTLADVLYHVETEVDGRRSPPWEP

pentameric MLL1 complex [4] = molecular target: T4, pentameric MLL1 complex (Homo sapiens, UniProt Q03164); test: FL-NAH fluorescence polarization saturation binding, pentameric complex
MLL1 SET domain [5] = molecular target: T1, MLL1 SET domain; test: saturation-transfer difference; type: binding; conditions: Supplementary Figure 2
MLL1 SET domain [6] = molecular target: T1, MLL1 SET domain; test: differential static light scattering; type: binding; conditions: Supplementary Figure 3
MLL1 SET domain [7] = molecular target: T1, MLL1 SET domain; test: FL-NAH displacement FP assay, isolated SET domain; type: binding; conditions: for Hill Slope: SET Only, FL-NAH displacement curve
[8] = molecular target: T2, trimeric MLL1 complex (MLL1, RbBP5 and WDR5); test: FL-NAH displacement FP assay, trimeric complex; type: binding; conditions: for Hill Slope: Trimeric complex, FL-NAH displacement curve
tetrameric MLL1 complex [9] = molecular target: T3, tetrameric MLL1 complex; test: FL-NAH displacement FP assay, tetrameric complex; type: binding; conditions: for Hill Slope: Tetrameric complex, FL-NAH displacement curve
In short: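 The tetrameric MLL1 complex was diluted to its own Kd (probe) concentration. It was then incubated 30 min at ambient temperature with 50 nM fluorescein-azaadenosylhomocysteine probe and increasing concentrations of test compound. Buffer was 20 mM Tris pH 8.0, 0.01% Triton X-100, 5 mM DTT. FP was read at ex 485/em 528 nm, in mP. Kdisp and Hill coefficient came from nonlinear least-squares sigmoidal fit. Mean ± SD, ≥3 independent experiments.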

pentameric MLL1 complex [10] = molecular target: T4, pentameric MLL1 complex; test: FL-NAH displacement FP assay, pentameric complex; type: binding; conditions: for Hill Slope: Pentameric complex, FL-NAH displacement curve
[11] = polarization expressed in mP (methods)

T1 sequence (Q03164 3829-3945 limits assumed): as the sequence (Q03164 3829-3945) above

Row | Structure (SMILES) | Kd (MLL1 SET domain [1]; 50 nM FL-NAH, FP after 30 min) [nM] | ΔFPmax (MLL1 SET domain [1]; [11]) | Kd ([2]; 50 nM FL-NAH, FP after 30 min) [nM] | ΔFPmax [2, 11] | Kd (tetrameric MLL1 complex [3]; 50 nM FL-NAH, FP after 30 min) [nM] | ΔFPmax (tetrameric MLL1 complex [3]; [11]) | Kd (pentameric MLL1 complex [4]; 50 nM FL-NAH, FP after 30 min) [nM] | ΔFPmax (pentameric MLL1 complex [4]; [11]) | binding to MLL1 SET domain alone by STD NMR (MLL1 SET domain [5]) | binding to MLL1 SET domain alone by differential static light scattering (MLL1 SET domain [6]) | Hill Slope (MLL1 SET domain [7]) | Hill Slope [8] | Hill Slope (tetrameric MLL1 complex [9]) | Hill Slope (pentameric MLL1 complex [10]) | increase in potency of FL-NAH displacement, pentameric complex relative to the isolated SET domain (pentameric MLL1 complex [10]; pentameric vs isolated SET domain) [fold] | IC50 (MLL1 SET domain [7]) [nM] | IC50 [8] [nM] | IC50 (tetrameric MLL1 complex [9]) [nM] | IC50 (pentameric MLL1 complex [10]) [nM]
1 | Nc1ncnc2c1ncn2[C@@H]1O[C@H](CN(CC[C@H](N)C(=O)O)Cc2cn(CCNC(=O)c3ccc4c(c3)C(=O)OC43c4ccc(O)cc4Oc4cc(O)ccc43)nn2)[C@@H](O)[C@H]1O [FL-NAH, fluorescein linked with N-adenosylhomocysteine] | 1000 ± 100 | 240 ± 3 | 7000 ± 3000 | 260 ± 40 | 1400 ± 400 | 300 ± 30 | 200 ± 30 | 270 ± 20 | confirmed | confirmed | – | – | – | – | – | – | – | – | –
2 | Nc1ncnc2c1ncn2[C@@H]1O[C@H](CSCC[C@H](N)C(=O)O)[C@@H](O)[C@H]1O [SAH] | – | – | – | – | – | – | – | – | – | – | −0.9 ± 0.2 | −1.5 ± 0.3 | −1.9 ± 0.1 | −1.4 ± 0.3 | 20 | – | – | – | –
3 | C[S+](CC[C@H](N)C(=O)[O-])C[C@H]1O[C@@H](n2cnc3c(N)ncnc32)[C@H](O)[C@@H]1O (stereo partly shown) [SAM, S-adenosylmethionine] | – | – | – | – | – | – | – | – | – | – | −1.2 ± 0.1 | −1.6 ± 0.4 | −1.7 ± 0.2 | −1.6 ± 0.3 | – | 14000 ± 2000 | 7000 ± 1000 | 1000 ± 100 | 1000 ± 200
4 | Nc1ncnc2c1ncn2[C@@H]1O[C@H](C[C@@H](N)CC[C@H](N)C(=O)O)[C@@H](O)[C@H]1O [Sinefungin, sinefungin] | – | – | – | – | – | – | – | – | – | – | −0.9 ± 0.1 | −1.1 ± 0.3 | −1.2 ± 0.1 | −1.1 ± 0.3 | – | 9000 ± 200 | 10000 ± 2500 | 2000 ± 200 | 500 ± 100
